Results: ChEMBL document CHEMBL4177770, “Discovery of MK-6169, a Potent Pan-Genotype Hepatitis C Virus NS5A Inhibitor with Optimized Activity against Common Resistance-Associated Substitutions” (J Med Chem, 2018)
Positions count from the first letter of the chain named.

What was measured:
[1] = Oral bioavailability in Beagle dog at 5 mg/kg by LC/MS method; assay type: ADME, organism-based, Canis lupus familiaris; settings: in vivo
Outline: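 Beagle dogs, two animals per dosing group. Oral dose was given in 10% TWEEN. Blood was collected and spun to plasma, and plasma compound levels were measured by LC/MS.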

[2] = Tmax in Wistar Han rat at 300 mg/kg, po by LC/MS method; assay type: ADME, organism-based; settings: in vivo
Outline: (§1)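 Single rising oral dose study in fed male Wistar Han rats, dosed PO in 10% TWEEN at the indicated doses. Plasma was obtained by centrifuging the blood, and compound levels were determined by LC/MS.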

[3] = molecular target: T1, Nonstructural protein 5A (Hepatitis C virus) (UniProt Q5L478); assay: Inhibition of NS5A L31I mutant in HCV genotype 1b infected in HuH7 replicon cells assessed as decrease in viral replication after 3 days by RT-PCR method; assay type: cell-based; settings: Hepatitis C virus subtype 1b
T1 sequence (whole entry): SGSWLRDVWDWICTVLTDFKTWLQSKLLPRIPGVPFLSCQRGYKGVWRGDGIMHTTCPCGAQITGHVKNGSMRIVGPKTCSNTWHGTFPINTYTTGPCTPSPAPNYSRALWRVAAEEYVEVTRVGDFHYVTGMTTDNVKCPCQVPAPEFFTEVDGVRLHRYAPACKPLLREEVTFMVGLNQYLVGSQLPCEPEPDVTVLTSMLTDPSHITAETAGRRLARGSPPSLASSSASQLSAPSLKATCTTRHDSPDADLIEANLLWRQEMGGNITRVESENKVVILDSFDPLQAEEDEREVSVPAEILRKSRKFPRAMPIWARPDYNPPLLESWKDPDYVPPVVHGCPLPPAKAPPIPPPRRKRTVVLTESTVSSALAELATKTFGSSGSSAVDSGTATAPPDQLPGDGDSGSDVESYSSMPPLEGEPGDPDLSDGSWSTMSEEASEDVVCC

[4] = Tmax in Wistar Han rat at 100 mg/kg, po by LC/MS method; assay type: ADME, organism-based; settings: in vivo; outline: as §1
[5] = Clearance in Beagle dog at 1 mg/kg, iv by LC/MS method; assay type: ADME, organism-based, Canis lupus familiaris; settings: in vivo
Outline: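 Beagle dogs, two animals per group, dosed IV at 1 mg/kg in 60% PEG200. Plasma was prepared from collected blood by centrifugation, and compound was quantified by LC/MS.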

[6] = molecular target: T1, Nonstructural protein 5A (Hepatitis C virus); assay: Inhibition of NS5A A30T mutant in HCV genotype 3a infected in HuH7 replicon cells assessed as decrease in viral replication after 3 days by RT-PCR method; assay type: cell-based; settings: Hepatitis C virus subtype 3a
[7] = molecular target: T1, Nonstructural protein 5A (Hepatitis C virus); assay: Inhibition of NS5A M28K mutant in HCV genotype 1a infected in HuH7 replicon cells assessed as decrease in viral replication after 3 days by RT-PCR method; assay type: cell-based; settings: Hepatitis C virus subtype 1a
[8] = molecular target: T1, Nonstructural protein 5A (Hepatitis C virus); assay: Inhibition of NS5A R81S mutant in HCV genotype 1a infected in HuH7 replicon cells assessed as decrease in viral replication after 3 days by RT-PCR method; assay type: cell-based; settings: Hepatitis C virus subtype 1a
[9] = Resistance ratio of EC90 for NS5A L31M mutant in HCV genotype 2a infected in HuH7 replicon cells to EC90 for NS5A in HCV genotype 1a infected in HuH7 replicon cells; assay type: cell-based
[10] = Resistance ratio of EC90 for NS5A A30T mutant in HCV genotype 3a infected in HuH7 replicon cells to EC90 for NS5A in HCV genotype 1a infected in HuH7 replicon cells; assay type: cell-based
[11] = Cmax in Wistar Han rat at 100 mg/kg, po by LC/MS method; assay type: ADME, organism-based; design: dose 100 mg/kg, route oral; settings: in vivo; outline: as §1
[12] = test system: T2, Nonstructural protein 5A (Hepatitis C virus), Q5L478 [L28M,Y93H]; assay: Inhibition of NS5A L28M/Y93H double mutant in HCV genotype 1b infected in HuH7 replicon cells assessed as decrease in viral replication after 3 days by RT-PCR method; assay type: cell-based; settings: Hepatitis C virus subtype 1b
T2 sequence (whole entry): T1 sequence (whole entry) with L28M, Y93H

[13] = Resistance ratio of EC90 for NS5A M31V mutant in HCV genotype 2b infected in HuH7 replicon cells to EC90 for NS5A in HCV genotype 1a infected in HuH7 replicon cells; assay type: cell-based
[14] = Resistance ratio of EC90 for NS5A L31V mutant in HCV genotype 3a infected in HuH7 replicon cells to EC90 for NS5A in HCV genotype 1a infected in HuH7 replicon cells; assay type: cell-based
[15] = test system: Nonstructural protein 5A (Hepatitis C virus), Q5L478 [UNDEFINED MUTATION]; assay: Inhibition of NS5A L31M/Y93H double mutant in HCV genotype 1b infected in HuH7 replicon cells assessed as decrease in viral replication after 3 days by RT-PCR method; assay type: cell-based; settings: Hepatitis C virus subtype 1b
[16] = molecular target: T1, Nonstructural protein 5A (Hepatitis C virus); assay: Inhibition of NS5A L31M mutant in HCV genotype 2a infected in HuH7 replicon cells assessed as decrease in viral replication after 3 days by RT-PCR method; assay type: cell-based; settings: Hepatitis C virus subtype 2a
[17] = molecular target: T1, Nonstructural protein 5A (Hepatitis C virus); assay: Inhibition of NS5A L31F mutant in HCV genotype 3a infected in HuH7 replicon cells assessed as decrease in viral replication after 3 days by RT-PCR method; assay type: cell-based; settings: Hepatitis C virus subtype 3a
[18] = test system: Hepatitis C virus subtype 1a; assay: Resistance ratio of EC90 for NS5A Q30R mutant in HCV genotype 1a infected in HuH7 replicon cells to EC90 for NS5A in HCV genotype 1a infected in HuH7 replicon cells; assay type: cell-based
[19] = test system: Hepatitis C virus subtype 1a; assay: Resistance ratio of EC90 for NS5A R81W mutant in HCV genotype 1a infected in HuH7 replicon cells to EC90 for NS5A in HCV genotype 1a infected in HuH7 replicon cells; assay type: cell-based
[20] = molecular target: T1, Nonstructural protein 5A (Hepatitis C virus); assay: Inhibition of NS5A L31M mutant in HCV genotype 1b infected in HuH7 replicon cells assessed as decrease in viral replication after 3 days by RT-PCR method; assay type: cell-based; settings: Hepatitis C virus subtype 1b
[21] = molecular target: T1, Nonstructural protein 5A (Hepatitis C virus); assay: Inhibition of NS5A L31V mutant in HCV genotype 1a infected in HuH7 replicon cells assessed as decrease in viral replication after 3 days by RT-PCR method; assay type: cell-based; settings: Hepatitis C virus subtype 1a
[22] = Resistance ratio of EC90 for NS5A L31V mutant in HCV genotype 4a infected in HuH7 replicon cells to EC90 for NS5A in HCV genotype 1a infected in HuH7 replicon cells; assay type: cell-based
[23] = AUC in Wistar Han rat at 300 mg/kg, po by LC/MS method; assay type: ADME, organism-based; settings: in vivo; outline: as §1
[24] = AUC in Wistar Han rat at 100 mg/kg, po by LC/MS method; assay type: ADME, organism-based; settings: in vivo; outline: as §1

Structure (SMILES): COC(=O)N[C@H](C(=O)N1CCC[C@H]1c1ncc(-c2cc(F)c3c(c2)O[C@@H](c2ccc(C4CC4)s2)n2c-3cc3cc(-c4cnc([C@@H]5CCCN5C(=O)[C@@H](NC(=O)OC)[C@@H]5CCOC(C)(C)C5)[nH]4)ccc32)[nH]1)C(C)C
- bioavailability [1]: 14.9%
- Tmax [2]: 5 h
- EC90 [3]: 0.021 nM
- Tmax [4]: 2 h
- clearance [5]: 2.9 mL/min/kg
- EC90 [6]: 0.0036 nM
- EC90 [7]: 0.42 nM
- EC90 [8]: 0.00033 nM
- Ratio [9]: 6
- Ratio [10]: 1
- Cmax [11]: 760 nM
- EC90 [12]: 0.065 nM
- Ratio [13]: 5
- Ratio [14]: 762
- EC90 [15]: 0.19 nM
- EC90 [16]: 0.025 nM
- EC90 [17]: 0.29 nM
- Ratio [18]: 28
- Ratio [19]: < 1
- EC90 [20]: 0.0016 nM
- EC90 [21]: 0.0043 nM
- Ratio [22]: 2
- AUC [23]: 14.7 µM·h
- AUC [24]: 7.82 µM·h
